Series [1] addresses T1, Dopamine beta-hydroxylase (Bos taurus) (UniProt P15101).
T1 sequence (whole entry): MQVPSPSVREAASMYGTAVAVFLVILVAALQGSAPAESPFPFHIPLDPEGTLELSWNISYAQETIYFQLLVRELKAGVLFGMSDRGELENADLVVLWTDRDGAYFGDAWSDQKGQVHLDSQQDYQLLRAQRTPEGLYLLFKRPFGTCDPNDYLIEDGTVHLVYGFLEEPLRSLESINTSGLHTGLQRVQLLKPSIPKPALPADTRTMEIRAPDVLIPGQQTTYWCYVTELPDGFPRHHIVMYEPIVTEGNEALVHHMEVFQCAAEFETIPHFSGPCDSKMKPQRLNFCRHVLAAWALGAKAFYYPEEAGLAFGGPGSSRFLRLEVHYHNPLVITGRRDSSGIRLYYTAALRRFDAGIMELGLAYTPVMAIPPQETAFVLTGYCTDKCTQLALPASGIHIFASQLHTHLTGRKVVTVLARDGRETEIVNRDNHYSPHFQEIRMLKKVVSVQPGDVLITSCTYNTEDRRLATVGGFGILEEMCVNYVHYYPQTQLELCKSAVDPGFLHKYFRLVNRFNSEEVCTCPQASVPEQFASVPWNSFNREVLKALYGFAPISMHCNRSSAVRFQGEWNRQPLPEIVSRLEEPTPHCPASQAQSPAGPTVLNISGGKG
The experiment in a line: Compound was evaluated as substrate for Dopamine beta hydroxylase (DBH) from bovine adrenals and the enzymatic kinetic constant was reported as Kcat.

The target of series [2] is T2, Monoamine oxidase (Bos taurus, UniProt P56560+P21398).
T2 sequence (P56560 whole entry): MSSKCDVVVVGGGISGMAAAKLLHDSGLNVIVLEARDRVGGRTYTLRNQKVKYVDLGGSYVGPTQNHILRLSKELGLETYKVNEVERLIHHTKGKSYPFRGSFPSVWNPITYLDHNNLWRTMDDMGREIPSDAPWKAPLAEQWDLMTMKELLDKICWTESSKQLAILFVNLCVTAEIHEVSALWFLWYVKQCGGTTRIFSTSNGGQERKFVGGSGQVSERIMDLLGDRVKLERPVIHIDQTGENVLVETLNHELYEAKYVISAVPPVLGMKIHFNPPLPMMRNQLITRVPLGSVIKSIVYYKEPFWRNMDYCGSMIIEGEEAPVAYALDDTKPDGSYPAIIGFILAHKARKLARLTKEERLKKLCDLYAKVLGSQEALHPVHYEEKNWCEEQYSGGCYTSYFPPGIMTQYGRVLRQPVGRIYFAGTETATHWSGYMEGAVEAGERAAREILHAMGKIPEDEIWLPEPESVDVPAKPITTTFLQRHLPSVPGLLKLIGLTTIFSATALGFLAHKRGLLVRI
T2 sequence (P21398 whole entry): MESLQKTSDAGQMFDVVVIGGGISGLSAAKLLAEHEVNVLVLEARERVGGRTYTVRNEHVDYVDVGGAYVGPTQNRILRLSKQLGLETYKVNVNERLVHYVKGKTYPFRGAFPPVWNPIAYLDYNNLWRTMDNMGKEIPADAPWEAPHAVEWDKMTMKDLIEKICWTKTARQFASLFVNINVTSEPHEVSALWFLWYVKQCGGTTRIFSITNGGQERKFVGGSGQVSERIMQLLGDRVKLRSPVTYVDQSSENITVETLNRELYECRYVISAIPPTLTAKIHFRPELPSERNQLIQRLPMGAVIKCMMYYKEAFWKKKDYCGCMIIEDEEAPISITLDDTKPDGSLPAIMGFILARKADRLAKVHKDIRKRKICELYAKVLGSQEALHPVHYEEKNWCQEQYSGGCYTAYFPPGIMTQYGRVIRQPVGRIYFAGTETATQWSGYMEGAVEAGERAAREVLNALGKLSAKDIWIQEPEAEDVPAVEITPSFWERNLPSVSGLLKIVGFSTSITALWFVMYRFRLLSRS
The experiment in a line: Compound was evaluated as substrate for monoamine oxidase (MAO) from bovine […] and the enzymatic kinetic constant was reported as Kcat; c = Compounds displayed no trace of substrate activity even at high enzyme concentrations. Type of series: protein assay. Conditions: cattle. An outline of the steps:
(§1)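 Bovine MAO, a mixed A/B isozyme preparation, commercial. Oxygen monitor assay in 0.1 M potassium phosphate pH 7.2, air-saturated, 37 °C. kcat and Km from computer fit to hyperbolic Michaelis-Menten equation. kcat based on total protein, assuming MW 290 000.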

The target of series [3] is T2, Monoamine oxidase. The experiment in a line: Compound was evaluated as substrate for monoamine oxidase (MAO) from bovine […] and the enzymatic kinetic constant was reported as Km; c = Compounds displayed no trace of substrate activity even at high enzyme concentrations. The format is protein assay. Conditions: cattle. The gist of the method:
as §1

Series [4] in a line: Ratio of the kinetic parameter Kcat to the Km on substrate […] from bovine adrenals. The format is tissue-based. Conditions: Adrenal gland.
A short description of series [5]: Ratio of the kinetic parameter Kcat to the Km on substrate dopamine monoamine oxidase; c = Compounds displayed no trace of substrate activity even at high enzyme concentrations.
For series [6], the target named is T2, Monoamine oxidase. The experiment in a line: Compound was evaluated as substrate for monoamine oxidase (MAO) from bovine […] and the enzymatic kinetic constant was reported as Kcat. Conditions: cattle. The format is protein assay. The gist of the method:
as §1

Series [7] has as its target T3, monoamine oxidase (MAO) (Bos taurus, UniProt P21398+P56560).
T3 sequence (P56560 whole entry): T2 sequence (P56560 whole entry)
T3 sequence (P21398 whole entry): T2 sequence (P21398 whole entry)
The experiment in a line: Compound was evaluated as substrate for monoamine oxidase (MAO) from bovine […] and the enzymatic kinetic constant was reported as Km. Conditions: cattle. The format is protein assay. The gist of the method:
as §1

Series [8] in a line: Ratio of the kinetic parameter Kcat to the Km on substrate dopamine monoamine oxidase.
Substrate in series [9]: CC(N)CSc1ccc(O)cc1
The experiment in a line: (§2) Compound was evaluated as substrate for Dopamine beta hydroxylase (DBH) from bovine adrenals and the enzymatic kinetic constant was reported as Km. The format is tissue-based. Conditions: Adrenal gland.

Substrate in series [10]: CC(N)CSc1ccccc1
The description is as §2. Type of series: tissue-based. Conditions: Adrenal gland.

Substrate in series [11]: NCCCc1ccccc1
Described as §2. Type of series: tissue-based. Conditions: Adrenal gland.

Substrate in series [12]: NCCSc1ccc(O)cc1
The description is as §2. The format is tissue-based. Conditions: Adrenal gland.

Substrate in series [13]: NCCSc1ccccc1
The series is described as §2. Type of series: tissue-based. Conditions: Adrenal gland.

Substrate in series [14]: NCCc1ccc(O)cc1
Described as §2. The format is tissue-based. Conditions: Adrenal gland.

Substrate in series [15]: NCCc1ccccc1
The series is described as §2. Conditions: Adrenal gland. Type of series: tissue-based.

As for `CC(N)CSc1ccc(O)cc1` (racemic), the k cat is 44 s⁻¹ in [1] and “No activity” in [2]. Further, the Km (in general, the substrate concentration at which the rate is half of its maximum) in series [3] is recorded as “No activity”. Besides, the values for the Ratio in series [4] and in series [5] were 6700 M⁻¹ s⁻¹ and “No activity”, respectively.
Consider `NCCSc1ccccc1`, for which the k cat in [1] is 39 s⁻¹; in [6] it was 0.43 s⁻¹. Also, the Km in [7] stood at 0.055 mM. Besides, the Ratio in [4] came out at 2300 M⁻¹ s⁻¹; in series [8], 7300 M⁻¹ s⁻¹.
The matching figures for `NCCSc1ccc(O)cc1`: 36 s⁻¹, 0.22 s⁻¹, 0.049 mM, 8300 M⁻¹ s⁻¹ and 4500 M⁻¹ s⁻¹.
As for `NCCc1ccc(O)cc1`, the k cat in [1] amounted to 85 s⁻¹. For the same molecule, in series [4], the Ratio was 42000 M⁻¹ s⁻¹.
With `NCCCc1ccccc1`, the k cat turned out to be 12 s⁻¹ in series [1] and 0.17 s⁻¹ in [6]. Further, in [7], the Km was 0.29 mM. The Ratio was found to be 590 M⁻¹ s⁻¹ in series [4] and 580 M⁻¹ s⁻¹ in series [8].
Consider `CC(N)CSc1ccccc1` (racemic), for which the k cat in series [1] was 20 s⁻¹; in series [2], “No activity”. In addition, in series [3], the Km entry is listed as “No activity”. The results for the Ratio in series [4] and in [5] were 1000 M⁻¹ s⁻¹ and “No activity”, respectively.
With `NCCc1ccccc1` [PHENETHYLAMINE], the k cat in [1] was 65 s⁻¹; in [6], 0.23 s⁻¹. In addition, in series [7], the Km is 2.2 mM. In addition, the Ratio is 9300 M⁻¹ s⁻¹ in series [4] and 100 M⁻¹ s⁻¹ in series [8].

B1: Dopamine beta-hydroxylase (Bos taurus), P15101 (protein)
chain: T1 sequence (whole entry)
For B1, the Km in [9] was found to be 6.5 mM; in [10], 19.1 mM; in series [11], 20.4 mM; in [12] it was 4.4 mM; in series [13] it was 17.2 mM; in [14], 2 mM. Also, the Km in series [15] was 7 mM.

These data come from ChEMBL document CHEMBL1122621, “Antihypertensive activities of phenyl aminoethyl sulfides, a class of synthetic substrates for dopamine beta-hydroxylase” (J Med Chem, 1984).
